Measurements from ChEMBL document CHEMBL4689842, “EUbOPEN Chemogenomics Library wave 1” (2021).

System: Fibroblast
Experiment: Multiplex assay against human fibroblast
Type: toxicity, cell-based
In short: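 Cells stained live at seeding with Hoechst33342, BioTracker Green Microtubule Cytoskeleton Dye, MitoTracker Red and Annexin V Alexa Fluor 680 were imaged on a CQ1 microscope at 37°C and 5% CO2 after compound addition. Their classification by CellPathfinder machine-learning gating ran from Hoechst high-intensity objects versus normal cells, to healthy, pyknosed or fragmented nuclei among normal cells, to mitotic or apoptotic among pyknosed cells. Tubulin, mitochondrial-mass and membrane-permeability phenotypes are per cents of healthy-nucleus cells.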

[1] = 12 h, 1 µM, compound concentration 1 uM, replicate 1
[2] = 12 h, 1 µM, compound concentration 1 uM, replicate 2
[3] = 12 h, 10 µM, compound concentration 10 uM, replicate 1
[4] = 12 h, 10 µM, compound concentration 10 uM, replicate 2
[5] = 24 h, 1 µM, compound concentration 1 uM, replicate 1
[6] = 24 h, 1 µM, compound concentration 1 uM, replicate 2
[7] = 24 h, 10 µM, compound concentration 10 uM, replicate 1
[8] = 24 h, 10 µM, compound concentration 10 uM, replicate 2
[9] = 48 h, 1 µM, compound concentration 1 uM, replicate 1
[10] = 48 h, 1 µM, compound concentration 1 uM, replicate 2
[11] = 48 h, 10 µM, compound concentration 10 uM, replicate 1
[12] = 48 h, 10 µM, compound concentration 10 uM, replicate 2

Structure (SMILES): Cc1ccc(C)c(Oc2ccncc2C(=O)N2CCN(C3CC3)c3ccccc32)c1
- Population Apoptotic (%) [1]: 75%
- Population Fragmented Nuclei (%) [1]: 20%
- Population Healthy Nuclei (%) [1]: 58%
- Population Hoechst High Intensity Objects (%) [1]: 13%
- Population Normal (%) [1]: 86%
- Total Cell Count [1]: 90
- Population Apoptotic (%) [2]: 66%
- Population Healthy Nuclei (%) [2]: 75%
- Population Hoechst High Intensity Objects (%) [2]: 10%
- Population Normal (%) [2]: 89%
- Total Cell Count [2]: 73
- Population Apoptotic (%) [3]: 59%
- Population Fragmented Nuclei (%) [3]: 27%
- Population Healthy Nuclei (%) [3]: 43%
- Population Hoechst High Intensity Objects (%) [3]: 10%
- Population Normal (%) [3]: 89%
- Total Cell Count [3]: 178
- Population Apoptotic (%) [4]: 33%
- Population Fragmented Nuclei (%) [4]: 6%
- Population Healthy Nuclei (%) [4]: 72%
- Population Hoechst High Intensity Objects (%) [4]: 3%
- Population Normal (%) [4]: 96%
- Total Cell Count [4]: 59
- Population Apoptotic (%) [5]: 52%
- Population Fragmented Nuclei (%) [5]: 19%
- Population Healthy Nuclei (%) [5]: 56%
- Population Hoechst High Intensity Objects (%) [5]: 19%
- Population Normal (%) [5]: 80%
- Total Cell Count [5]: 88
- Population Apoptotic (%) [6]: 42%
- Population Fragmented Nuclei (%) [6]: 27%
- Population Healthy Nuclei (%) [6]: 60%
- Population Hoechst High Intensity Objects (%) [6]: 6%
- Population Normal (%) [6]: 93%
- Total Cell Count [6]: 71
- Population Apoptotic (%) [7]: 55%
- Population Fragmented Nuclei (%) [7]: 26%
- Population Healthy Nuclei (%) [7]: 51%
- Population Hoechst High Intensity Objects (%) [7]: 6%
- Population Normal (%) [7]: 93%
- Total Cell Count [7]: 189
- Population Apoptotic (%) [8]: 53%
- Population Healthy Nuclei (%) [8]: 66%
- Population Hoechst High Intensity Objects (%) [8]: 7%
- Population Normal (%) [8]: 92%
- Total Cell Count [8]: 65
- Population Apoptotic (%) [9]: 80%
- Population Fragmented Nuclei (%) [9]: 23%
- Population Healthy Nuclei (%) [9]: 57%
- Population Hoechst High Intensity Objects (%) [9]: 11%
- Population Normal (%) [9]: 88%
- Total Cell Count [9]: 87
- Population Apoptotic (%) [10]: 50%
- Population Fragmented Nuclei (%) [10]: 24%
- Population Healthy Nuclei (%) [10]: 72%
- Population Normal (%) [10]: 84%
- Total Cell Count [10]: 91
- Population Apoptotic (%) [11]: 66%
- Population Fragmented Nuclei (%) [11]: 40%
- Population Healthy Nuclei (%) [11]: 52%
- Population Hoechst High Intensity Objects (%) [11]: 9%
- Population Normal (%) [11]: 91%
- Total Cell Count [11]: 211
- Population Apoptotic (%) [12]: 25%
- Population Fragmented Nuclei (%) [12]: 42%
- Population Healthy Nuclei (%) [12]: 54%
- Population Hoechst High Intensity Objects (%) [12]: 7%
- Population Normal (%) [12]: 92%
- Total Cell Count [12]: 159
